Among the data in ChEMBL document CHEMBL1125911, “Synthesis and biological activity of new HMG-CoA reductase inhibitors. 3. Lactones of 6-phenoxy-3,5-dihydroxyhexanoic acids” (J Med Chem, 1991) are IC50, Relative potency and Change values, retold here.

Molecules are shown by their SMILES. pIC50: −log10 of the molar value.

In assay [1] the target is T1, 3-hydroxy-3-methylglutaryl-coenzyme A reductase (Rattus norvegicus, UniProt P51639).
T1 sequence (P51639 whole entry): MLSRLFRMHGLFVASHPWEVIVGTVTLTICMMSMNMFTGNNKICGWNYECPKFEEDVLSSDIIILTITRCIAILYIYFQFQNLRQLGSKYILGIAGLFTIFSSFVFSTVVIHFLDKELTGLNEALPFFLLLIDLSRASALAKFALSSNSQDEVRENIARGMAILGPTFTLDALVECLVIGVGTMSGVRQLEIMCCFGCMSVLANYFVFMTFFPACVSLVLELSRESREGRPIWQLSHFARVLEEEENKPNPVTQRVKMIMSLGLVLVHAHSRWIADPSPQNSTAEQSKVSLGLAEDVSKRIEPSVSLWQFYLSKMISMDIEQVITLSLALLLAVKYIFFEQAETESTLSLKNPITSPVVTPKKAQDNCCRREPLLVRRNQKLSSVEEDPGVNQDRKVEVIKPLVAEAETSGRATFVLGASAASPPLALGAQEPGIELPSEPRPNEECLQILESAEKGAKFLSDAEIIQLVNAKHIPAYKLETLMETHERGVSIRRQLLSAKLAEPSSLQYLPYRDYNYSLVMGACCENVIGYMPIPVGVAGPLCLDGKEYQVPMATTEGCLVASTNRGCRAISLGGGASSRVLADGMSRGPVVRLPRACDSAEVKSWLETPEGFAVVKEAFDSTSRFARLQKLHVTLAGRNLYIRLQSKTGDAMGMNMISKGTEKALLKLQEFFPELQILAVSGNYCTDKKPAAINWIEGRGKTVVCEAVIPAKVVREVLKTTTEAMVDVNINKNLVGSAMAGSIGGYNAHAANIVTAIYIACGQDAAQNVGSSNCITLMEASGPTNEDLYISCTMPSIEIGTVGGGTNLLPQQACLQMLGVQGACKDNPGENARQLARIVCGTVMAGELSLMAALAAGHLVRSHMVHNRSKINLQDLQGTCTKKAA
The assay can be described thus: In vitro inhibition of HMG-CoA reductase in solubilized rat liver.

Assay [2] addresses T2, 3-hydroxy-3-methylglutaryl-coenzyme A reductase (Rattus norvegicus) (UniProt P51639).
T2 sequence (whole entry): T1 sequence (P51639 whole entry)
As to the kind of experiment: (§1) Inhibition of HMG-CoA reductase compared to mevinolin. A digest of the protocol:
(§2)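 Solubilized, partially purified rat liver HMG-CoA reductase. IC50 from four or five inhibitor concentrations. Relative potency compared IC50 with mevinolin (set to 100), corrected for molecular weight.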

Assay [3] concerns the target T3, 3-hydroxy-3-methylglutaryl-coenzyme A reductase (Homo sapiens, UniProt P04035).
T3 sequence (P04035 whole entry): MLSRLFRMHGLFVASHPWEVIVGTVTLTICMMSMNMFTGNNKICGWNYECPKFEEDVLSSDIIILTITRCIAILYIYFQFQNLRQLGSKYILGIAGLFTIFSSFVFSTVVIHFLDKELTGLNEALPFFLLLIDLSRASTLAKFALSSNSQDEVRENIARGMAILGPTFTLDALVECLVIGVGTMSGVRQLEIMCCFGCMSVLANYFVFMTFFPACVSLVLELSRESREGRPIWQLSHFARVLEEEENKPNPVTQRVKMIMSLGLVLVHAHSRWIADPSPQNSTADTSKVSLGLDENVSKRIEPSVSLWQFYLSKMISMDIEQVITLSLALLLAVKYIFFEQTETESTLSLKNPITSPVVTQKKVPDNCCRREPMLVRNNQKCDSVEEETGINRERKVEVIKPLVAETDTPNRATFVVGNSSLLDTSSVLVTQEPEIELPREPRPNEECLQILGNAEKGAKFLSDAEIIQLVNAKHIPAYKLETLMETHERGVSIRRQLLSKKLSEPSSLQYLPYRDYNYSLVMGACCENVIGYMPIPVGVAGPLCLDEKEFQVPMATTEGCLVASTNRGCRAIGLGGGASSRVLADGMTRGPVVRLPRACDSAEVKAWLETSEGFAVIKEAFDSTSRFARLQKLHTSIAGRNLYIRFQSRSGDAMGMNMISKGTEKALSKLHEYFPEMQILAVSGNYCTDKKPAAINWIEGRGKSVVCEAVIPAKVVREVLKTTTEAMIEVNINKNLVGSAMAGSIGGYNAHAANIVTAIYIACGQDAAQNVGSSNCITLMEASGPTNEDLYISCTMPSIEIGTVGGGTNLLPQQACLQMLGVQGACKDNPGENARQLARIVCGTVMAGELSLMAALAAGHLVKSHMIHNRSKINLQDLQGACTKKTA
The assay can be described thus: Inhibition of the incorporation of sodium [14C]acetate into cholesterol in HEP G2 cells. It is filed as functional, cell-based, HepG2.

Assay [4] concerns the target T4, 3-hydroxy-3-methylglutaryl-coenzyme A reductase (Homo sapiens) (UniProt P04035).
T4 sequence (whole entry): T3 sequence (P04035 whole entry)
The assay is described as §1. The format is functional. A digest of the protocol: as §2

In assay [5] the test system is Oryctolagus cuniculus. As to the kind of experiment: Tested in vivo for hypocholesterolemic activity by measuring its ability to decrease serum total cholesterol, after oral administration of 75 mg/kg body wt. per day in normolipidemic NZW rabbits; Not significantly active. It is filed as functional, organism-based. On the set-up: dose 75 mg/kg, route oral.
For assay [6], the system named is Oryctolagus cuniculus. As to the kind of experiment: Tested in vivo for hypocholesterolemic activity by measuring its ability to decrease serum total cholesterol, after oral administration of 75 mg/kg body wt. per day in normolipidemic NZW rabbits. The format is functional. A digest of the protocol: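 NZW rabbits (n = 5 or 6) dosed orally daily for 10 days. Serum total cholesterol reported as % change versus control. For 20 mg/kg, that dose was given on days 11-20 after 10 mg/kg, with the value read on day 20. Error given as SEM.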

The pIC50 is the IC50 on a negative log10 scale, so that one unit is a factor of ten. Lower therefore signals a high IC50. Take `CC(C)c1cc(C(C)(C)C)cc(-c2ccc(F)cc2)c1OCC(O)C[C@@H](O)CC(=O)[O-].[Na+]` (some centres not stated): the negative-log IC50 (pIC50) is 6.40 in assay [1] and less than 6.30 in assay [3]. Also, the Relative potency in assay [2] was 2; in assay [4], less than 10. Besides, in the assay with Oryctolagus cuniculus [5], the IC50 result was “Not Active”.

In assay [1], `O=C([O-])C[C@H](O)CC(O)COc1c(Cl)cc(Cl)cc1C(c1ccc(F)cc1)c1ccc(F)cc1.[Na+]` (stereo in doubt; 11b) gave a pIC50 of 7.30. Moreover, the Change in the assay on Oryctolagus cuniculus [6] is -25%.
